Screening results (PubChem BioAssay)
The list is not random: actives were taken first. Their share in the collection is about 1.5%.
CaV13 FRET inh: Primary screen for inhibitors of IQ motif and Ca2+-dependent inactivation inhibitor domain binding in CACNA1D, Förster resonance energy transfer in living cells, …; HEK cells, CFP/YFP FRET ICDI-IQ, plate reader, 10 min; percent FRET-ratio fall versus neutral wells; inhibition, % at 12.3 µM; 340,000 compounds, 0.098% hits; AID 743397;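 active = mean replicate inhibition of at least 30% and at least 1% of replicates passing that level; inconclusive = only one of the two criteria is met; inactive = neither criterion is met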;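 note: 0% = median of the neutral control wells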
Hck-Nef inh: inhibitors of human Hck kinase activated by Nef. 220,000 compounds, 0.68% hits. P08631. Recombinant Hck-YEEI plus Nef, Z-Lyte FRET kinase assay. inhibition, % at 20 µM;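 active = Hck-Nef kinase inhibition above about 50%, limit read from the data; inactive = inhibition below that limit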;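 note: 0% = DMSO with Hck plus Nef and 100% = Hck alone without Nef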
Target sequence (P08631 whole entry, looked up): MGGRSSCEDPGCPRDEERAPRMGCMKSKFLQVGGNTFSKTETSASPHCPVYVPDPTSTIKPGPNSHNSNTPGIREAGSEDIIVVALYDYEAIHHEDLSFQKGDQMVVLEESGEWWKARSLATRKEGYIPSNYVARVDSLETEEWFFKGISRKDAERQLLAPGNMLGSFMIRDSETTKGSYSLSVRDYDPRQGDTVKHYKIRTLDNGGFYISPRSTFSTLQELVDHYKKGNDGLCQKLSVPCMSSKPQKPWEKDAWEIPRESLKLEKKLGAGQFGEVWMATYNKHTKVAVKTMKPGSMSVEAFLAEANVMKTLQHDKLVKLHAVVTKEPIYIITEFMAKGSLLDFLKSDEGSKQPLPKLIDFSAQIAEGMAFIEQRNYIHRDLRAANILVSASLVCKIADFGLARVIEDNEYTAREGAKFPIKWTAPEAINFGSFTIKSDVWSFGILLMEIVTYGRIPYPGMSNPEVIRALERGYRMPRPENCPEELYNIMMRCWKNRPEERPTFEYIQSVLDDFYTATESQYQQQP
Runt-CBFb FRET: inhibitors of human RUNX1 Runt domain binding to CBFb; Q01196+Q13951; Cerulean-Runt/Venus-CBFb FRET ratio 530/480, 1 h; inhibition, % at 20 µM; 220,000 compounds, 0.46% hits;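 active = inhibition over about 50% at 20 µM in the single-dose screen, limit read from the data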;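 note: 0% = DMSO wells and 100% = excess unlabeled CBFb competitor control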
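Reagent – Venus-CBFb binding partner, 100 nM · Assay system – Cerulean-tagged RUNX1 Runt domain (FRET donor) fusion protein · Input – 100 nM per protein · Incubation – two 1 h room-temperature incubations shielded from light · Measured by – FRET fluorescence · Medium – Tris buffer pH 7.5 with salts and BSA · Benchmarks – unlabeled CBFb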
Runt-SMMHC FRET: Runt domain-CBFb-SMMHC interaction inhibition | inhibition, % at 20 µM | Q01196+Q13951 | Cerulean-Runt/Venus-CBFb-SMMHC FRET ratio 530/480, 1 h | 220,000 compounds, 0.74% hits;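 active = mean inhibition across duplicate retests at 20 µM reaching about 50%, limit read from the data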;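 note: 0% = DMSO wells and 100% = wells with excess untagged CBFb-SMMHC; inhibitors lower the FRET ratio by blocking Runt binding to CBFb-SMMHC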
RanGTP-Imp inh: inhibitors of RanGTP-importin-beta interaction, primary screen, biochemical, FRET, CFP-Ran, YFP-importin-beta, homogeneous | inhibition, % (concentration not given with the values) | AID 2216 | 300,000 compounds, 1.1% hits | cell-free CFP-Ran/YFP-importin-beta FRET ratio;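 active = more than half of the replicate wells show a fall in the fluorescence ratio signal beyond about 16%, limit read from the data, passing the limit was not always enough; inconclusive = exactly half of the replicate wells pass the set limit; inactive = fewer than half of replicates pass the limit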;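 note: 0% = DMSO wells and 100% = Ran loaded with GDP instead of GTP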
* hit, by the source's call; ? = inconclusive; . = no result given; + = active, no number.

SMILES	CaV13 FRET inh	Hck-Nef inh	Runt-CBFb FRET	Runt-SMMHC FRET	RanGTP-Imp inh
CC(C)(C)OC(=O)N1CC=C2C(C#N)=C(N)C(C#N)(C#N)[C@H](c3cccnc3)[C@H]2C1	-4	-2	16	29	18*
COCCNC(=S)N=Nc1c(O)[nH]c2c(C)cc(C)cc12	-5	5	-1	-1	156*
CC(O)(c1cccnc1)c1nc(-c2ccc3c(c2)OCO3)cs1 (centres undefined)	-6	.	.	.	.
CCOc1ccc2oc(C(=O)NCC3CCCO3)c(C)c2c1 (centres undefined)	-3	.	.	.	0
CC1=C(C(=O)OCC2CCCO2)C(c2ccccc2)C2=C(CC(C)(C)CC2=O)N1 (centres undefined)	-6	44	20	49	2
CC(Sc1nnc(C2CC2)n1C1CC1)C(=O)c1ccc(Br)cc1 (centres undefined)	-6	.	.	.	.
O=C(NCc1ccco1)c1cc2ccc(O)cc2oc1=O	.	+	18	58*	158*
COCCn1c(=N)c(C(=O)NCCc2ccc(OC)cc2)cc2c(=O)n3cccc(C)c3nc21	-2	13	108*	114*	78*
O=C(COC(=O)c1cccc(N2C(=O)c3ccccc3C2=O)c1)Nc1ccccc1	-4	1	0	-1	1
COc1ccc(S(=O)(=O)Cc2ccc(C(=O)N3CCN(Cc4ccccc4)CC3)o2)cc1	58*	0	3	5	1
Cc1c(CCC(=O)O)c(=O)oc2c(C)c3occ(-c4ccc(Br)cc4)c3cc12	-4	.	.	.	?
Cc1ccc(S(=O)(=O)N(CC(=O)NCC2CCCO2)Cc2ccc(F)cc2)cc1 (centres undefined)	-2	.	.	.	1
N#Cc1c(-c2cccnc2)c2c([nH]c1=O)-c1ccccc1OC2	3	130*	10	82*	113*
COCCNc1cc(C)nc2c(-c3ccccc3OC)c(C)nn12	-6	21	1	-3	-1
Cc1cccc(NC(=S)NC2CCSc3ccccc32)c1 (centres undefined)	-3	.	.	.	1
CCNc1nc(NCC)nc(N(C)/N=C/c2ccco2)n1	-5	.	.	.	3
CCCC(=O)Nc1nnc(S(=O)(=O)N(CC)c2ccccc2)s1	-5	.	.	.	1
CC(CCN1CCN(CCO)CC1)c1ccccc1 (centres undefined)	-1	.	.	.	1
O=C(O)c1ccc(N/N=C/c2ccc(-c3ccc(Cl)cc3Cl)o2)cc1	4	49	80*	81*	88*
Cc1ccc(-c2cc(-c3ccccc3)c3c(N)c(S(C)(=O)=O)sc3n2)cc1	-2	2	40	89*	-4
Cc1cc(N2C(=O)C(=O)/C(=C(/O)c3ccccc3)C2c2cccs2)no1 (centres undefined)	-5	0	9	7	1
CCCCn1c(=O)nc2n(-c3ccc(Cl)cc3)c3ccccc3cc-2c1=O	-4	3	103*	82*	59*
O=C(Nc1cccc(Cl)c1)c1cc2c(=O)n3ccccc3nc2s1	-5	.	.	.	91*
C=CCN(C(=O)c1csnn1)C(C(=O)NCc1ccc(F)cc1)c1sccc1C (centres undefined)	-2	.	.	.	0
CC(c1nc2ccccc2c(=O)[nH]1)N(C)c1ccc2ccccc2c1 (centres undefined)	-5	-1	2	3	96*
SMILES	CaV13 FRET inh	Hck-Nef inh	Runt-CBFb FRET	Runt-SMMHC FRET	RanGTP-Imp inh
COc1ccccc1N1CCN(C(=O)c2cc3c(=O)n4cccc(C)c4nc3s2)CC1	-3	.	.	.	31*
O=C(NC1CCN(C(=O)Nc2ccc(F)cc2)CC1)c1ccccc1F	-3	.	.	.	1
COC(/C=C/Nc1ccc(Cl)cc1)=C(C#N)C#N	-4	18	0	4	27*
COc1ccc(CCn2c(=N)c(C(=O)NCc3ccco3)cc3c(=O)n4ccccc4nc32)cc1	-8	12	87*	1	22*
COC(=O)c1c(NC(=O)C2COc3ccccc3O2)sc2c1CCN(C(=O)OC)C2 (centres undefined)	-4	.	.	.	.
O=C(O)c1ccccc1C(=O)NCc1c(Cl)cccc1Sc1ccc(Cl)cc1	-15	.	.	.	6
Cc1ccc(NC(=O)CCC(=O)N/N=C/c2ccc([N+](=O)[O-])o2)cc1C	-7	21	3	0	21*
CCN(CC)CCNc1c2c(c(C#N)c3nc4ccccc4n13)CCCC2	-7	21	30	61*	?
COc1ccc(-c2cccc3c2C2CC3CCN2C(=O)OCc2ccccc2)cc1 (centres undefined)	-5	.	.	.	.
Cc1ccc(S(=O)(=O)Cc2ccc(C(=O)N3CCN(Cc4ccccc4)CC3)o2)cc1	5	2	1	3	4
Cc1nc2ccn(Cc3ccccc3)c(=O)c2cc1C(=O)N1CCN(c2ccccc2)CC1	-6	.	.	.	92*
CC(C)Cc1ccc(/C=C/C(=O)N2CCOCC2)cc1	-2	16	-5	-1	18*
Cc1ccc(NC(=O)Cn2sc3nc(C)cc(C)c3c2=O)c(Cl)c1	-17	-145	-4	51*	-3
NC(=O)[C@@H]1CCCN1Cc1c(C(=O)N2CCN(C3CCCCC3)CC2)nc2ccccn12	-1	.	.	.	112*
O=C(CNC(=O)c1ccccc1)OC(C(=O)O)c1ccc(F)cc1 (centres undefined)	-6	.	.	.	.
COc1cccc(CNC(=O)c2cccc(Br)c2)c1	-4	1	-1	-4	30*
CCN(CC)c1ccc(/C=C(\C#N)C(=O)NCc2ccco2)cc1	10	7	19	60*	.
CCCn1nc(NC(=O)c2cccs2)c2cc3ccc(C)cc3nc21	-4	-7	25	51*	54*
O=C(COC(=O)c1ccco1)Nc1cccc(S(=O)(=O)N2CCOCC2)c1	-6	.	.	.	.
Cc1cc(NCCCCO)n2c(nc3ccccc32)c1C#N	-7	59*	12	27	38*
CCN(CC)c1ccc2c(Cl)c(Br)c(=O)oc2c1	.	11	12	-14	43*
COc1ccc(/C=N/NC(=O)c2nc(-c3ccccc3)n(-c3ccccc3)n2)cc1	-4	4	0	-1	3
CCOCCCNC(=O)c1c(N)n(-c2ccc3c(c2)OCO3)c2nc3ccccc3nc12	7	27	12	40	133*
N#Cc1c(-c2ccc(F)cc2)c2c([nH]c1=O)-c1ccccc1OC2	-14	126*	60*	80*	101*
NC(=S)N=Nc1c(O)n(CC(=O)Nc2ccccc2)c2ccccc12	-19	.	.	.	-3
COC(=O)N/N=C/c1ccc(-c2ccc(Cl)cc2Cl)o1	-6	15	-2	-2	4
CN1CCc2c(sc(NC(=O)Cc3ccccc3)c2C#N)C1	120*	.	.	.	164*
